Test [1] addresses Tissue-type plasminogen activator (Homo sapiens) (UniProt P00750). Put plainly: Inhibition of tPA (unknown origin) assessed as inhibition of release of AMC fluorescent product using Z-GGR-AMC as substrate at 10 uM incubated for 30 mins by microplate reader relative to control. The method, boiled down: (§1)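 Each inhibitor at 10 μM was preincubated 15 min at 37 °C with the protease at an optimized concentration in its own buffer. Reaction started with AMC substrate: Ac-VDVAD-AMC 25 μM (caspase-2), Ac-DEVD-AMC 10 μM (caspase-3), Ac-VEID-AMC 100 μM (caspase-6), Z-LR-AMC 50 μM (cathepsin L), Z-GGR-AMC 100 μM (tPA). Read for 30 min at 37 °C; % inhibition from initial rates versus DMSO; 3 independent experiments.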

A further test deals with Trypsin (Homo sapiens) (UniProt P07477+P07478+P35030). Put plainly: Inhibition of Trypsin (unknown origin) assessed as inhibition of release of AMC fluorescent product using […] as substrate at 10 uM incubated for 30 mins by microplate reader relative to control. In kind it is protein assay.
The target of test [2] is Kallikrein-5 (Homo sapiens) (UniProt Q9Y337). Briefly: Inhibition of KLK5 (unknown origin) assessed as inhibition of release of AMC fluorescent product using H-VPR-AMC as substrate at 10 uM incubated for 30 mins by microplate reader relative to control.
The target of test [3] is T1, Kallikrein-8 (Homo sapiens) (UniProt O60259).
T1 sequence (whole entry): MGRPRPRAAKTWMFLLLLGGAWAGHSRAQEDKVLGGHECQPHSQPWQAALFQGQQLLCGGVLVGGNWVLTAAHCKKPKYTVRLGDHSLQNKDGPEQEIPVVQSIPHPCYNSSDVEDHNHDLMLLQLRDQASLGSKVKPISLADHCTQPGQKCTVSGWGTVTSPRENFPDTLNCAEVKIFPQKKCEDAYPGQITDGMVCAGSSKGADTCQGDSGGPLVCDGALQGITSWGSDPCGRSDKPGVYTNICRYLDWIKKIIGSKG
Put plainly: Inhibition of KLK8 (unknown origin) assessed as inhibition of release of AMC fluorescent product using H-VPR-AMC as substrate at 10 uM incubated for 30 mins by microplate reader relative to control.

In the next test the target is T2, Caspase-6 (Homo sapiens) (UniProt P55212).
T2 sequence (whole entry): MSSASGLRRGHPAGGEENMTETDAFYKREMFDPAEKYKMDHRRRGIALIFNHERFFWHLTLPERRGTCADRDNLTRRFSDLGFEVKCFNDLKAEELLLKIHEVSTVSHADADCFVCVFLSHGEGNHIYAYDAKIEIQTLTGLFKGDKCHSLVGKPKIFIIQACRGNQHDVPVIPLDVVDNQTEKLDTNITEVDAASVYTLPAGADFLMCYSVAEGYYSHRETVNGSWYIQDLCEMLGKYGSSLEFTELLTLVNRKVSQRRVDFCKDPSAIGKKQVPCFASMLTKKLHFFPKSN
Put plainly: Inhibition of Caspase-6 (unknown origin) assessed as inhibition of release of AMC fluorescent product using Ac-VEID-AMC as substrate at 10 uM incubated for 30 mins by microplate reader relative to control. Put shortly:
as §1

Test [4] concerns the target Kallikrein-7 (Homo sapiens) (UniProt P49862). Briefly: Inhibition of KLK7 (unknown origin) assessed as inhibition of release of AMC fluorescent product using MeO-Suc-RPY-AMC as substrate at 10 uM incubated for 30 mins by microplate reader relative to control.
The target of the next test is Kallikrein-1 (Homo sapiens, UniProt P06870). Put plainly: Inhibition of KLK1 (unknown origin) assessed as release of AMC fluorescent product using H-PFR-AMC as substrate incubated for 30 mins by microplate reader.
Test [5] addresses Kallikrein-4 (Homo sapiens) (UniProt Q9Y5K2). Briefly: Inhibition of KLK4 (unknown origin) assessed as inhibition of release of AMC fluorescent product using H-VPR-AMC as substrate at 10 uM incubated for 30 mins by microplate reader relative to control.
For another test, the target named is T3, Caspase-2 (Homo sapiens) (UniProt P42575).
T3 sequence (whole entry): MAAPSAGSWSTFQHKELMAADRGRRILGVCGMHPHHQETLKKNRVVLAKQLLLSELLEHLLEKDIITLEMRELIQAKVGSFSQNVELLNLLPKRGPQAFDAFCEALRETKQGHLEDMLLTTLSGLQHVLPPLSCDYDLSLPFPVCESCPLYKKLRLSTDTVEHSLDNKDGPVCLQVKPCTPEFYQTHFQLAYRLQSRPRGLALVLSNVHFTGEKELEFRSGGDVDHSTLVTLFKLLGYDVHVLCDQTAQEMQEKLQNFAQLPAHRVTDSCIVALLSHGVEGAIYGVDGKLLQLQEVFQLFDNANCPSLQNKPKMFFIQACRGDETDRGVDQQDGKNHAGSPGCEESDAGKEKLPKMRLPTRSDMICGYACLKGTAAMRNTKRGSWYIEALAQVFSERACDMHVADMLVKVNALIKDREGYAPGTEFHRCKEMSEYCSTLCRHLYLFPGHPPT
Put plainly: Inhibition of Caspase-2 (unknown origin) assessed as inhibition of release of AMC fluorescent product using Ac-VDVAD-AMC as substrate at 10 uM incubated for 30 mins by microplate reader relative to control. Put shortly: as §1

Another test addresses T4, Caspase-3 (Homo sapiens) (UniProt P42574).
T4 sequence (whole entry): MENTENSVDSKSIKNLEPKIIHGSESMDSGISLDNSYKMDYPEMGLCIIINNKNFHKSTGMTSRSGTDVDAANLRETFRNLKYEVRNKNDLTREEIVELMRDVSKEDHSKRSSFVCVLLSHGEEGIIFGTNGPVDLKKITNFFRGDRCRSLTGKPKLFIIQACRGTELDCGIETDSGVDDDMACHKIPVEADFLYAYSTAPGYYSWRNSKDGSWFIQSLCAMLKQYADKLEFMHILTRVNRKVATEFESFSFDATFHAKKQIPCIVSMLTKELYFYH
Briefly: Inhibition of Caspase-3 (unknown origin) assessed as inhibition of release of AMC fluorescent product using Ac-DEVD-AMC as substrate at 10 uM incubated for 30 mins by microplate reader relative to control. The method, boiled down:
as §1

Test [6] has as its target T5, Kallikrein-14 (Homo sapiens) (UniProt Q9P0G3).
T5 sequence (whole entry): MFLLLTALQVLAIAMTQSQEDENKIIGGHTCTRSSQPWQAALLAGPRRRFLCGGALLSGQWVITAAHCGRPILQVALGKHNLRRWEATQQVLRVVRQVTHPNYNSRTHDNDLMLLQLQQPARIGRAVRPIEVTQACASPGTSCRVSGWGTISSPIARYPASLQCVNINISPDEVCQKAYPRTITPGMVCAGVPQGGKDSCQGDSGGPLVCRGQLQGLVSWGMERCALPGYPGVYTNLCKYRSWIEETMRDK
Briefly: Inhibition of KLK14 (unknown origin) assessed as inhibition of release of AMC fluorescent product using H-VPR-AMC as substrate at 10 uM incubated for 30 mins by microplate reader relative to control.

The values below come from ChEMBL document CHEMBL4831480, “Identification of First-in-Class Inhibitors of Kallikrein-Related Peptidase 6 That Promote Oligodendrocyte Differentiation” (J Med Chem, 2021).

Kallikrein-7 (Homo sapiens), sequence (P49862 30-253 limits assumed): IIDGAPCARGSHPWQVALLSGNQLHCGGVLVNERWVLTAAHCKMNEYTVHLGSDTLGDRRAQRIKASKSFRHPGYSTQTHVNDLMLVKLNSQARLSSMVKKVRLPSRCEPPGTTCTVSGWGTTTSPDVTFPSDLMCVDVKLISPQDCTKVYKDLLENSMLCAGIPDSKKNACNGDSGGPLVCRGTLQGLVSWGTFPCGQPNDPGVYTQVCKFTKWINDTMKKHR
Kallikrein-5 (Homo sapiens), sequence (Q9Y337 whole entry): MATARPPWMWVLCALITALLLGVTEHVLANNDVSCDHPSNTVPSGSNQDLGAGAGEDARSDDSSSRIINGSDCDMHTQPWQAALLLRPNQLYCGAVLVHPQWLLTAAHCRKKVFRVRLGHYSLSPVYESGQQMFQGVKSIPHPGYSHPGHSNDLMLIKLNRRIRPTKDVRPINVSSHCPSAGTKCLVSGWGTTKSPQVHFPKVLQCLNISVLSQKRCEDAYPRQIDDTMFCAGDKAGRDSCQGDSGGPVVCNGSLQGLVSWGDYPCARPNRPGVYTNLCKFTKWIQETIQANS
Tissue-type plasminogen activator (Homo sapiens), sequence (P00750 36-562 limits assumed): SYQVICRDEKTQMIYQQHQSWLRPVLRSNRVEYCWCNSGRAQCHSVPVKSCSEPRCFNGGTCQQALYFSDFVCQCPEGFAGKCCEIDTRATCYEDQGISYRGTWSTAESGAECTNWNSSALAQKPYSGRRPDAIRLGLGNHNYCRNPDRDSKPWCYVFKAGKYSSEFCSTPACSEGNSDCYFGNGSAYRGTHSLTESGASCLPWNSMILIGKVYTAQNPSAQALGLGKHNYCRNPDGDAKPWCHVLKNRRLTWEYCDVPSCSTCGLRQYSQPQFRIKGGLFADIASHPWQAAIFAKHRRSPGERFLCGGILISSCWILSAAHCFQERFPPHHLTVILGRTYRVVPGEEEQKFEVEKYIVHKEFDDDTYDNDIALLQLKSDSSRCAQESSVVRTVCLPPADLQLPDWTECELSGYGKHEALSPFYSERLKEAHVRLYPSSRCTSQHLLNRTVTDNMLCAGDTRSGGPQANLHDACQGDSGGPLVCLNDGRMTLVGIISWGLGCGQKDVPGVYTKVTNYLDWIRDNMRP
Kallikrein-1, sequence (P06870 whole entry): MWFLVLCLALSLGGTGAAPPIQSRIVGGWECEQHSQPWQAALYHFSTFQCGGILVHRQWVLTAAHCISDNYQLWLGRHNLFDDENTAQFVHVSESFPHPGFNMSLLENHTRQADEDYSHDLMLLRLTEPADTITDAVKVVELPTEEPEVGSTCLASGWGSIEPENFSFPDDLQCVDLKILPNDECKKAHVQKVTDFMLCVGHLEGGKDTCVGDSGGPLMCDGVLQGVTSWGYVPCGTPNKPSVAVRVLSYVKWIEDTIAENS
Kallikrein-4 (Homo sapiens), sequence (Q9Y5K2 whole entry): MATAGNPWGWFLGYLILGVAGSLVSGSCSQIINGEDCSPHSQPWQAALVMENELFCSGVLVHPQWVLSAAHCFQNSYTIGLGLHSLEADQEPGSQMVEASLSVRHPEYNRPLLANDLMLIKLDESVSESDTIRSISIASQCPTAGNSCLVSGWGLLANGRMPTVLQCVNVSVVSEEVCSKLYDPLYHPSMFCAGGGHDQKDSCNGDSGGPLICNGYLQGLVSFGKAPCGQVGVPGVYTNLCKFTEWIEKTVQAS

In general, inhibition refers to the relative decrease from the control value, in per cent. The IC50 is the concentration at which inhibition is half-maximal. As to `CC(C)(C)c1ccc(O)c(C(=O)Nc2ccc(CN)cc2)c1.Cl`, the inhibition in test [1] was determined as 11%; on Trypsin (Homo sapiens), 5%; in [2] it was 35%; in test [3] it was 16%; at Caspase-6 (Homo sapiens), 13%; in test [4] it was 9%. Further, the inhibition in test [5] was 0%; on Caspase-2 (Homo sapiens), 5%; on Caspase-3 (Homo sapiens), 11%; in test [6], 1.5%. Also, the IC50 on Kallikrein-1 is 38.6 µM.
`Cl.NCc1ccc(NC(=O)c2cc3ccccc3cc2O)cc1`: the inhibition in [1] was found to be 6%; at Trypsin (Homo sapiens), 25%; in [2] it was 4%; in test [3], 61%; at Caspase-6 (Homo sapiens) it was 40%; in test [4] it was 6%. Also, the inhibition in test [5] worked out at 2%; at Caspase-2 (Homo sapiens) it was 4%; on Caspase-3 (Homo sapiens), 5%; in test [6] it was 5%. The IC50 at Kallikrein-1 is 5.1 µM.
`Cc1ccc2ccc(C(=O)Nc3ccc(CN)cc3)c(O)c2c1`: the inhibition in [1] was 9%; on Trypsin (Homo sapiens), 32%; in test [2], 0%; in test [3], 53%; on Caspase-6 (Homo sapiens), 31%; in [4], 11%. The inhibition in test [5] was 6%; at Caspase-2 (Homo sapiens), 8%; on Caspase-3 (Homo sapiens), 10%; in test [6], 4%. In addition, the IC50 on Kallikrein-1 amounted to 49.4 µM.
As to `Cl.NCc1ccc(NC(=O)c2ccc3ccccc3c2O)cc1`, the inhibition was 18% in test [1]; 34% on Trypsin (Homo sapiens); 22% in [2]; 22% in [3]; 56% at Caspase-6 (Homo sapiens); 0% in [4]. Further, the inhibition worked out at 14% in test [5], 30% at Caspase-2 (Homo sapiens), 10% at Caspase-3 (Homo sapiens) and 11% in [6]. Also, the IC50 at Kallikrein-1 is 21.3 µM.
Turning to `COc1ccc2c(O)c(C(=O)Nc3ccc(CN)cc3)ccc2c1`, the inhibition in test [1] came to 10%; at Trypsin (Homo sapiens), 41%; in test [2], 31%; in test [3], 45%; at Caspase-6 (Homo sapiens), 70%; in [4] it was 10%. The inhibition is 3% in test [5], 14% on Caspase-2 (Homo sapiens), 3% at Caspase-3 (Homo sapiens) and 16% in [6]. Besides, on Kallikrein-1, the IC50 was determined as 16.1 µM.
For the compound `Cc1ccc(C(=O)Nc2ccc(CN)cc2)c(O)c1.Cl`, the inhibition was found to be 0% in [1]; 15% at Trypsin (Homo sapiens); 5% in test [2]; 34% in [3]; 5% on Caspase-6 (Homo sapiens); 12% in [4]. Moreover, the inhibition in [5] worked out at 0%; at Caspase-2 (Homo sapiens), 0%; at Caspase-3 (Homo sapiens), 0%; in test [6] it was 3%. Also, the IC50 on Kallikrein-1 was 26.3 µM.
Take `CC(C)c1ccc(C(=O)Nc2ccc(CN)cc2)c(O)c1`: the inhibition in test [1] was 6%; at Trypsin (Homo sapiens), 91%; in test [2], 24%; in [3], 58%; on Caspase-6 (Homo sapiens), 12%; in [4], 7%. The inhibition came out at 45% in test [5], 15% on Caspase-2 (Homo sapiens), 13% at Caspase-3 (Homo sapiens) and 12% in test [6]. Further, the IC50 on Kallikrein-1 was 8.4 µM.
